Data set [1] has as its target Bcl-2-like protein 1 (Homo sapiens, UniProt Q07817). As to the kind of experiment: Inhibition of c-terminal 6xHis-tagged Bcl-xL (amino acids 1 to 209) (unknown origin) preincubated for 1 hr prior to substrate addition measured after 20 mins by fluorescence polarization assay. The essentials: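 Bcl-xL (aa 1–209, C-terminal 6xHis) at 0.8 nM preincubated 1 h with serial antagonist dilutions, then 2 nM FITC-labelled Bim BH3 peptide tracer added; buffer 20 mM HEPES pH 7.5, 1 mM DTT, 0.005% Tween-20, 50 mM NaCl.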
On the technique in general: Polarisation of emitted light reports the rotation of a fluorescent probe.

In data set [2] the target is Apoptosis regulator Bcl-2 (Homo sapiens, UniProt P10415). As to the kind of experiment: Inhibition of c-terminal 6xHis-tagged Bcl-2 (amino acids 1 to 204) (unknown origin) preincubated for 1 hr prior to substrate addition measured after 20 mins by fluorescence polarization assay.
Sequence of Apoptosis regulator Bcl-2 (P10415 whole entry, the tested form may be a part): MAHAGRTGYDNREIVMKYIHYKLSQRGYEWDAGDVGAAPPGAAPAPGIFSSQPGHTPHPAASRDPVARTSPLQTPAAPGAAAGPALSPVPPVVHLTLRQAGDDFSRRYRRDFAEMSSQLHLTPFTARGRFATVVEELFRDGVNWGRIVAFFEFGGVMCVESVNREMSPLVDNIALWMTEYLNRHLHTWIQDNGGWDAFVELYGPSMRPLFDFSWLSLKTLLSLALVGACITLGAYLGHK
Data set [3] deals with RS4-11. As to the kind of experiment: Induction of apoptosis in human RS4:11 cells overexpressing BCL-2 assessed as caspase 3/7 activation after 6 hrs by quantitative luminescence assay. It is filed as functional, cell-based. The conditions noted are these: RS4-11, 6 h. The essentials:
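RS4;11 cells seeded 10,000/well in RPMI with 10% FBS; after 16 h, compound added in duplicate for 6 h at 37 °C. Equal volume of Caspase-Glo 3/7 reagent added, 1 h, luminescence read. DMSO set minimum and ABT-263 maximum caspase activity. EC50 averaged from at least two experiments.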

The nature of data set [4]: Equilibrium solubility of the compound at pH 7.4. It is filed as physicochemical. The conditions noted are these: buffer.
Data set [5] is described as follows: Dissociation constant, pKa of the compound. Format: physicochemical.

In brackets after ≈: the same amount, converted by molar mass. Bounds are passed on as bounds.

Consider 28 compounds from ChEMBL document CHEMBL3351631, “Towards the next generation of dual Bcl-2/Bcl-xL inhibitors” (Bioorg Med Chem Lett, 2014).

Sequence of Bcl-2-like protein 1 (Q07817 whole entry, the tested form may be a part): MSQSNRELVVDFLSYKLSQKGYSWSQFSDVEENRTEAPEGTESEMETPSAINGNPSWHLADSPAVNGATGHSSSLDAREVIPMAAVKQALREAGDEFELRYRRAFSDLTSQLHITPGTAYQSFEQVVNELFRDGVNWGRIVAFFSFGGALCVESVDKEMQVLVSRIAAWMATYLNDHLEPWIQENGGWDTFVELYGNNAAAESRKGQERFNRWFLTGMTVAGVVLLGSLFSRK

As a reminder, the IC50 is the point on the concentration scale where inhibition reaches its midpoint. One may read the EC50 as the midpoint of the concentration-response curve. What is called thermodynamic solubility is solubility found after equilibrating the solid with the medium. For the compound `CN(C)C(=O)COc1ccc(-c2ccc(Cl)cc2)c(CN2CCN(c3ccc(C(=O)NS(=O)(=O)c4ccc(N[C@H](CCN5CCOCC5)CSc5ccccc5)c(S(=O)(=O)C(F)(F)F)c4)cc3)CC2)c1`, the IC50 in data set [1] and in data set [2] was below 10 nM throughout. Besides, the EC50 in data set [3] is 51 nM. In data set [4], this compound gave a thermodynamic solubility of 2 µM (≈ 2.09 µg/mL).
For `O=C(NS(=O)(=O)c1ccc(N[C@H](CCN2CCOCC2)CSc2ccccc2)c(S(=O)(=O)C(F)(F)F)c1)c1ccc(N2CCC(S(=O)(=O)c3ccccc3-c3ccc(Cl)cc3)CC2)cc1`, the IC50 is 21 nM in data set [1] and 87 nM in data set [2]. Further, the concentration giving a half-maximal response (EC50) in data set [3] is above 1100 nM. Moreover, the thermodynamic solubility in data set [4] worked out at 27 µM (≈ 26.8 µg/mL).
In the case of `O=C(NS(=O)(=O)c1ccc(N[C@H](CCN2CCOCC2)CSc2ccccc2)c(S(=O)(=O)C(F)(F)F)c1)c1ccc(N2CCN(Cc3ccncc3-c3ccc(Cl)cc3)CC2)cc1`, the concentration for half-maximal inhibition (IC50) in data set [1] is 15 nM; in data set [2] it was below 10 nM. Moreover, the EC50 in data set [3] was 201 nM.
In the same order, the values of `O=C(NS(=O)(=O)c1ccc(N[C@H](CCN2CCOCC2)CSc2ccccc2)c(S(=O)(=O)C(F)(F)F)c1)c1ccc(N2CCN(Cc3cccnc3-c3ccc(Cl)cc3)CC2)cc1` are 25 nM, 26 nM and 374 nM.
As to `O=C(NS(=O)(=O)c1ccc(N[C@H](CCN2CCOCC2)CSc2ccccc2)c(S(=O)(=O)C(F)(F)F)c1)c1ccc(N2CCN(Cc3cn[nH]c3-c3ccc(Cl)cc3)CC2)cc1`, the values for the concentration for half-maximal inhibition (IC50) in data set [1] and in data set [2] were 38 nM and 40 nM, respectively. For the same compound, the EC50 in data set [3] was above 10000 nM. The compound also had a solubility (thermodynamic) in data set [4] below 1 µM.
`Cn1ncc(CN2CCN(c3ccc(C(=O)NS(=O)(=O)c4ccc(N[C@H](CCN5CCOCC5)CSc5ccccc5)c(S(=O)(=O)C(F)(F)F)c4)cc3)CC2)c1-c1ccc(Cl)cc1`: the concentration for half-maximal inhibition (IC50) in data set [1] and in data set [2] was below 10 nM in each case. Also, the EC50 in data set [3] was 420 nM. The solubility (thermodynamic) in data set [4] is below 1 µM.
For the compound `CN(C)C(=O)COc1cccc(-c2ccc(Cl)cc2)c1CN1CCN(c2ccc(C(=O)NS(=O)(=O)c3ccc(N[C@H](CCN4CCOCC4)CSc4ccccc4)c(S(=O)(=O)C(F)(F)F)c3)cc2)CC1`, the IC50 in data set [1] and in data set [2] was below 10 nM each time. Moreover, the EC50 in data set [3] was 18 nM. The thermodynamic solubility in data set [4] is below 1 µM.
As to `CN(C)CCOc1cccc(-c2ccc(Cl)cc2)c1CN1CCN(c2ccc(C(=O)NS(=O)(=O)c3ccc(N[C@H](CCN4CCOCC4)CSc4ccccc4)c(S(=O)(=O)C(F)(F)F)c3)cc2)CC1`, the IC50 in data set [2] was below 10 nM. Also, the EC50 in data set [3] was 4 nM. In data set [4], this compound showed a solubility (thermodynamic) below 1 µM.
`CN(C)CCOc1ccc(-c2ccc(Cl)cc2)c(CN2CCN(c3ccc(C(=O)NS(=O)(=O)c4ccc(N[C@H](CCN5CCOCC5)CSc5ccccc5)c(S(=O)(=O)C(F)(F)F)c4)cc3)CC2)c1`: the IC50 in data set [1] and in data set [2] was below 10 nM in each case. Further, the concentration giving a half-maximal response (EC50) in data set [3] stood at 23 nM. In data set [4], the thermodynamic solubility is below 1 µM.
As to `O=C(NS(=O)(=O)c1ccc(N[C@H](CCN2CCOCC2)CSc2ccccc2)c(S(=O)(=O)C(F)(F)F)c1)c1ccc(N2CCN(Cc3ccccc3-c3ccc(Cl)cc3)CC2)cc1`, the results for the half-maximal inhibitory concentration (IC50) in data set [1] and in data set [2] were 16 nM and 11 nM, respectively. Further, the EC50 in data set [3] came out at 11 nM. The thermodynamic solubility in data set [4] is 14 µM (≈ 13.2 µg/mL).
On to `N=C(NS(=O)(=O)c1ccc(N[C@H](CCN2CCOCC2)CSc2ccccc2)c(S(=O)(=O)C(F)(F)F)c1)c1ccc(N2CCN(Cc3ccccc3-c3ccc(Cl)cc3)CC2)cc1`, for which the concentration for half-maximal inhibition (IC50) in data set [1] stood at 63 nM; in data set [2] it was 19 nM. Moreover, the EC50 in data set [3] is above 3190 nM. This compound yielded a thermodynamic solubility in data set [4] below 1 µM.
In general, pKa refers to the negative logarithm of the acid dissociation constant. The low end stands for a stronger acid or weaker base, the high end for a weaker acid or stronger base. For the compound `O=C(NS(=O)(=O)c1ccc(N[C@H](CCN2CCOCC2)CSc2ccccc2)c(S(=O)(=O)C(F)(F)F)c1)c1ccc(N2CCN(Cc3ccccc3-c3ccc(Cl)cc3)CC2)nn1`, the IC50 in data set [1] worked out at 378 nM; in data set [2] it was 270 nM. The concentration for a half-maximal effect (EC50) in data set [3] is 563 nM. In data set [4], this compound displayed a solubility (thermodynamic) of 38 µM (≈ 35.9 µg/mL). This compound also showed a pKa in data set [5] of 3.6.
In the same order, the values of `O=C(NS(=O)(=O)c1ccc(N[C@H](CCN2CCOCC2)CSc2ccccc2)c(S(=O)(=O)C(F)(F)F)c1)c1cnc(N2CCN(Cc3ccccc3-c3ccc(Cl)cc3)CC2)nc1` are 39 nM, 18 nM, 177 nM, 3 µM (≈ 2.83 µg/mL) and 3.5.
In the same order, the values of `O=C(NS(=O)(=O)c1ccc(N[C@H](CCN2CCOCC2)CSc2ccccc2)c(S(=O)(=O)C(F)(F)F)c1)c1csc(N2CCN(Cc3ccccc3-c3ccc(Cl)cc3)CC2)n1` are 98 nM, 119 nM, 385 nM, 2 µM (≈ 1.9 µg/mL) and 2.6.
Turning to `O=C(NS(=O)(=O)c1ccc(N[C@H](CCN2CCOCC2)CSc2ccccc2)c(S(=O)(=O)C(F)(F)F)c1)c1ccc(N2CC3(CN(Cc4ccccc4-c4ccc(Cl)cc4)C3)C2)cc1`, the figures for the IC50 in data set [1] and in data set [2] were 77 nM and above 468 nM, respectively. For the same compound, the half-maximal effective concentration (EC50) in data set [3] was found to be 610 nM. Further, in data set [4], the thermodynamic solubility is below 1 µM.
For the compound `O=C(NS(=O)(=O)c1ccc(N[C@H](CCN2CCOCC2)CSc2ccccc2)c(S(=O)(=O)C(F)(F)F)c1)c1ccc(P2(=O)CCN(Cc3ccccc3-c3ccc(Cl)cc3)CC2)cc1`, the 50% inhibitory concentration (IC50) in data set [1] is 308 nM; in data set [2] it was above 1100 nM. Also, the EC50 in data set [3] is above 1100 nM. For the same compound, the thermodynamic solubility in data set [4] came out at 4 µM (≈ 3.9 µg/mL).
Turning to `O=C(NS(=O)(=O)c1ccc(N[C@H](CCN2CCOCC2)CSc2ccccc2)c(S(=O)(=O)C(F)(F)F)c1)c1ccc(N2CCP(=O)(Cc3ccccc3-c3ccc(Cl)cc3)CC2)cc1`, the IC50 was determined as 18 nM in data set [1] and 54 nM in data set [2]. Further, the EC50 in data set [3] was above 1100 nM. In data set [4], the thermodynamic solubility was 21 µM (≈ 20.5 µg/mL).
In the same order, the values of `O=C(NS(=O)(=O)c1ccc(N[C@H](CCN2CCOCC2)CSc2ccccc2)c(S(=O)(=O)C(F)(F)F)c1)c1ccc(N2CCC(Oc3ccccc3-c3ccc(Cl)cc3)CC2)cc1` are 38 nM, 250 nM, above 921 nM and 35 µM (≈ 33 µg/mL).
For the compound `O=C(NS(=O)(=O)c1ccc(N[C@H](CCN2CCOCC2)CSc2ccccc2)c(S(=O)(=O)C(F)(F)F)c1)c1ccc(N2CCC(C(=O)c3ccccc3-c3ccc(Cl)cc3)CC2)cc1`, the figures for the half-maximal inhibitory concentration (IC50) in data set [1] and in data set [2] were below 10 nM and 65 nM, respectively. The concentration for a half-maximal effect (EC50) in data set [3] is above 1100 nM.
Turning to `O=C(NS(=O)(=O)c1ccc(N[C@H](CCN2CCOCC2)CSc2ccccc2)c(S(=O)(=O)C(F)(F)F)c1)c1ccc(N2CCC(Sc3ccccc3-c3ccc(Cl)cc3)CC2)cc1`, the half-maximal inhibitory concentration (IC50) worked out at 31 nM in data set [1] and 61 nM in data set [2]. Further, the EC50 in data set [3] is above 516 nM. This compound also returned a thermodynamic solubility in data set [4] of 27 µM (≈ 25.9 µg/mL).
In the same order, the values of `O=C(NS(=O)(=O)c1ccc(N[C@H](CCN2CCOCC2)CSc2ccccc2)c(S(=O)(=O)C(F)(F)F)c1)c1ccc(N2CCC([S@@+]([O-])c3ccccc3-c3ccc(Cl)cc3)CC2)cc1` are 11 nM, 19 nM, 90 nM and 26 µM (≈ 25.4 µg/mL).
On to `O=C(NS(=O)(=O)c1ccc(N[C@H](CCN2CCOCC2)CSc2ccccc2)c(S(=O)(=O)C(F)(F)F)c1)c1ccc(N2CCC([S@+]([O-])c3ccccc3-c3ccc(Cl)cc3)CC2)cc1`, for which the IC50 in data set [1] was found to be 54 nM; in data set [2] it was 545 nM. The EC50 in data set [3] is above 1100 nM. Moreover, in data set [4], the thermodynamic solubility stood at 12 µM (≈ 11.7 µg/mL).
Consider `N#CC1(Cc2ccccc2-c2ccc(Cl)cc2)CCN(c2ccc(C(=O)NS(=O)(=O)c3ccc(N[C@H](CCN4CCOCC4)CSc4ccccc4)c(S(=O)(=O)C(F)(F)F)c3)cc2)CC1`, for which the IC50 in data set [1] and in data set [2] was below 10 nM throughout. The EC50 in data set [3] was found to be 504 nM. This compound also returned a thermodynamic solubility in data set [4] of 2 µM (≈ 1.93 µg/mL).
In the case of `NCC1(Cc2ccccc2-c2ccc(Cl)cc2)CCN(c2ccc(C(=O)NS(=O)(=O)c3ccc(N[C@H](CCN4CCOCC4)CSc4ccccc4)c(S(=O)(=O)C(F)(F)F)c3)cc2)CC1`, the half-inhibitory concentration (IC50) in data set [1] and in data set [2] was below 10 nM each time. In addition, in data set [3], the concentration for a half-maximal effect (EC50) turned out to be 395 nM. The compound further registered a solubility (thermodynamic) in data set [4] below 1 µM.
Regarding `CCOC(=O)C1(Cc2ccccc2-c2ccc(Cl)cc2)CCN(c2ccc(C(=O)NS(=O)(=O)c3ccc(N[C@H](CCN4CCOCC4)CSc4ccccc4)c(S(=O)(=O)C(F)(F)F)c3)cc2)CC1`, the half-maximal inhibitory concentration (IC50) in data set [1] came out at 30 nM; in data set [2] it was 17 nM. Also, in data set [3], the concentration for a half-maximal effect (EC50) worked out at 1790 nM. The solubility (thermodynamic) in data set [4] was below 1.5 µM.
For `O=C(NS(=O)(=O)c1ccc(N[C@H](CCN2CCOCC2)CSc2ccccc2)c(S(=O)(=O)C(F)(F)F)c1)c1ccc(N2CCC(CO)(Cc3ccccc3-c3ccc(Cl)cc3)CC2)cc1`, the values for the IC50 in data set [1] and in data set [2] were below 10 nM and 59 nM, respectively. Besides, the EC50 in data set [3] was 112 nM. Further, the solubility (thermodynamic) in data set [4] came to 6 µM (≈ 5.83 µg/mL).
Regarding `O=C(NS(=O)(=O)c1ccc(N[C@H](CCN2CCOCC2)CSc2ccccc2)c(S(=O)(=O)C(F)(F)F)c1)c1ccc(N2CCN(Cc3ccccc3-c3ncc(Cl)cn3)CC2)cc1`, the half-maximal inhibitory concentration (IC50) in data set [1] and in data set [2] was 21 nM each time. For the same compound, the EC50 in data set [3] was 3980 nM. This compound returned a solubility (thermodynamic) in data set [4] below 1 µM.
Turning to `CC1(C)CCC(c2ccc(Cl)cc2)=C(CN2CCN(c3ccc(C(=O)NS(=O)(=O)c4ccc(N[C@H](CCN5CCOCC5)CSc5ccccc5)c(S(=O)(=O)C(F)(F)F)c4)cc3)CC2)C1` [NAVITOCLAX], the EC50 in data set [3] was determined as 14 nM.
